Experimental data from ChEMBL document CHEMBL3769357, “Phosphoramidate protides of five flavones and their antiproliferative activity against HepG2 and L-O2 cell lines” (Eur J Med Chem, 2016).

Key:
[1] = Cytotoxicity against human LO2 cells after 48 hrs by MTT assay; type: cell-based; conditions: L02, 48 h
Method in brief: (§1)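 After 48 h, MTT (5 mg/mL in PBS) added, 4 h at 37 °C, DMSO added, absorbance read at 570 nm. IC50 is the 50% growth-inhibition concentration, mean of three independent experiments.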

HepG2 [2] = test: Selectivity index, ratio of IC50 for human LO2 cells to human HepG2 cells
T-24 = test: Induction of cell cycle arrest in human T24 cells assessed as accumulation at G2/M phase at 160 uM after 24 hrs by propidium iodide staining-based flow cytometry (reference value: 14.45%); type: functional
HepG2 [3] = test: Antiproliferative activity against human HepG2 cells after 48 hrs by MTT assay; type: functional, cell-based; conditions: HepG2, 48 h; method in brief: as §1
LN-229 = test: Induction of cell cycle arrest in human LNT229 cells assessed as accumulation at G2/M phase at 100 uM after 24 hrs by propidium iodide staining-based flow cytometry (reference value: 34%); type: functional
BGC-823 = test: Induction of apoptosis in human BGC823 cells at 80 uM after 24 hrs by annexin V-FITC/propidium iodide staining-based flow cytometry (reference value: 1.5%); type: functional
HepG2 [4] = test: Induction of apoptosis in human HepG2 cells assessed as viable cells at IC50 after 4 hrs by annexin V-FITC/propidium iodide staining-based flow cytometry (reference value: 98.6%); type: functional
HepG2 [5] = test: Induction of apoptosis in human HepG2 cells assessed as early apoptotic cells at IC50 after 4 hrs by annexin V-FITC/propidium iodide staining-based flow cytometry (reference value: 0.41%); type: functional
HepG2 [6] = test: Induction of cell cycle arrest in human HepG2 cells assessed as accumulation at S phase at IC50 after 24 hrs by propidium iodide staining-based flow cytometry (reference value: 16.1%); type: functional
HepG2 [7] = test: Induction of cell cycle arrest in human HepG2 cells assessed as accumulation at G0/G1 phase at IC50 after 24 hrs by propidium iodide staining-based flow cytometry (reference value: 67.5%); type: functional
HepG2 [8] = test: Induction of apoptosis in human HepG2 cells assessed as late apoptotic cells at IC50 after 24 hrs by annexin V-FITC/propidium iodide staining-based flow cytometry (reference value: 1.77%); type: functional
HepG2 [9] = test: Induction of apoptosis in human HepG2 cells assessed as late apoptotic cells at IC50 after 4 hrs by annexin V-FITC/propidium iodide staining-based flow cytometry (reference value: 0.53%); type: functional
HepG2 [10] = test: Induction of apoptosis in human HepG2 cells assessed as nectrotic cells at IC50 after 24 hrs by annexin V-FITC/propidium iodide staining-based flow cytometry (reference value: 6.70%); type: functional
HepG2 [11] = test: Induction of cell cycle arrest in human HepG2 cells assessed as accumulation at G2/M phase at IC50 after 24 hrs by propidium iodide staining-based flow cytometry (reference value: 16.4%); type: functional
HepG2 [12] = test: Induction of apoptosis in human HepG2 cells assessed as early apoptotic cells at IC50 after 24 hrs by annexin V-FITC/propidium iodide staining-based flow cytometry (reference value: 0.41%)
HepG2 [13] = test: Induction of apoptosis in human HepG2 cells assessed as viable cells at IC50 after 24 hrs by annexin V-FITC/propidium iodide staining-based flow cytometry (reference value: 90.5%); type: functional
HepG2 [14] = test: Induction of apoptosis in human HepG2 cells assessed as nectrotic cells at IC50 after 4 hrs by annexin V-FITC/propidium iodide staining-based flow cytometry (reference value: 0.46%); type: functional

| SMILES | IC50 [1] | Ratio IC50 (HepG2 [2]) | Activity (T-24) | IC50 (HepG2 [3]) | Activity (LN-229) | Activity (BGC-823) | Activity (HepG2 [4]) | Activity (HepG2 [5]) | Activity (HepG2 [6]) | Activity (HepG2 [7]) | Activity (HepG2 [8]) | Activity (HepG2 [9]) | Activity (HepG2 [10]) | Activity (HepG2 [11]) | Activity (HepG2 [12]) | Activity (HepG2 [13]) | Activity (HepG2 [14]) |
| --- | --- | --- | --- | --- | --- | --- | --- | --- | --- | --- | --- | --- | --- | --- | --- | --- | --- |
| O=c1cc(-c2ccc(O)cc2)oc2cc(O)cc(O)c12 [APIGENIN] | > 100 µM | >1.425 | 37.94% | 70.2 µM | – | – | – | – | – | – | – | – | – | – | – | – | – |
| O=c1c(-c2ccc(O)cc2)coc2cc(O)cc(O)c12 [GENISTEIN] | > 100 µM | – | – | > 100 µM | 58% | – | – | – | – | – | – | – | – | – | – | – | – |
| O=c1c(-c2ccc(O)cc2)coc2cc(O)ccc12 [DAIDZEIN] | > 100 µM | – | – | > 100 µM | – | 32.5% | – | – | – | – | – | – | – | – | – | – | – |
| COC(=O)[C@H](C)NP(=O)(Oc1ccccc1)Oc1cc(OC(C)=O)c2c(=O)c(-c3ccc(OC(C)=O)cc3)coc2c1 (some centres undefined) | 11.9 µM | 1.803 | – | 6.6 µM | – | – | 97.07% | 0.74% | 1.8% | 1.6% | 3.06% | 1.22% | 18.62% | 96.6% | 3.99% | 74.34% | 0.97% |
